4 compounds from ChEMBL document CHEMBL1154958, “Novel molecular hybrids of cinnamic acids and guanylhydrazones as potential antitubercular agents” (Bioorg Med Chem Lett, 2010) can be followed below.

Data set [1] has as its system Mycobacterium tuberculosis. In words: Antituberculosis activity against Mycobacterium tuberculosis H37Rv after 7 days by resazurin microtiter assay. It counts as functional. As to conditions: 168 h. Summed up: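 H37Rv suspension seeded at 10⁵ cells/well in Middlebrook 7H9 broth. Compounds were serially diluted on the plate, and controls got matching DMSO. Plates were incubated at 37 °C for 7 days, then fresh 0.02% resazurin was added and plates incubated a further 48 h. MIC was the lowest concentration giving complete inhibition, read visually by colour.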
Background: The colour change of resazurin is a common sign of viable cells or microbes.

Data set [2] is described as follows: Cytotoxicity against african green monkey Vero C1008 cells after 72 hrs by MTT assay. As to conditions: chlorocebus sabaeus. It counts as cell-based. (Tetrazolium assays rely on reduction of a dye to a coloured formazan, in cell work by metabolically active cells.)
The nature of data set [3]: Cytotoxicity against african green monkey Vero C1008 cells assessed as cell viability at 125 ug/ml after 72 hrs by MTT assay. It counts as cell-based. As to conditions: chlorocebus sabaeus, read-out: Activity.
Data set [4] in a line: Cytotoxicity against african green monkey Vero C1008 cells assessed as cell viability at 62.5 ug/ml after 72 hrs by MTT assay. It counts as cell-based. The note with it: chlorocebus sabaeus, read-out: Activity.
Data set [5] in a line: Cytotoxicity against african green monkey Vero C1008 cells assessed as cell viability at 31.25 ug/ml after 72 hrs by MTT assay. The note with it: chlorocebus sabaeus, read-out: Activity. It counts as cell-based.
A short description of data set [6]: Cytotoxicity against african green monkey Vero C1008 cells assessed as cell viability at 2000 ug/ml after 72 hrs by MTT assay. It counts as cell-based. As to conditions: chlorocebus sabaeus, read-out: Activity.
A short description of data set [7]: Cytotoxicity against african green monkey Vero C1008 cells assessed as cell viability at 1000 ug/ml after 72 hrs by MTT assay. The class given is cell-based. The note with it: chlorocebus sabaeus, read-out: Activity.

Molecules are shown by their SMILES. In brackets after ≈: the same amount, converted by molar mass.

One may read the MIC as the lowest concentration that inhibits growth of the organism. `N=C(N)N/N=C/c1ccc(O)cc1` yielded an MIC in data set [1] of 1120 µM (≈ 200 µg/mL).

Consider `O=C(O)/C=C/c1ccccc1` [CINNAMIC ACID], for which it took 675 µM (≈ 100 µg/mL) to inhibit growth in data set [1] (MIC).

The CC50 is the concentration giving 50% cytotoxicity. With `NNC(=O)c1ccncc1` [ISONIAZID], it took 1.8 µM (≈ 0.247 µg/mL) to inhibit growth in data set [1] (MIC). The same compound registered a CC50 at 72 h in data set [2] of 5.83 mM. For the same compound, the viability at 72 h, 125 ug/ml in data set [3] came out at 95.5%. Moreover, the viability at 72 h, 62.5 ug/ml in data set [4] was 98.5%. For the same compound, in data set [5], the viability at 72 h, 31.25 ug/ml was determined as 99.3%. Besides, the viability at 72 h, 2000 ug/ml in data set [6] turned out to be 23.1%. Further, the viability at 72 h, 1000 ug/ml in data set [7] stood at 31.7%.

The compound `O=C(/C=C/c1ccccc1)Oc1ccccc1` [PHENYL CINNAMATE] came in with a minimum inhibitory concentration (MIC) in data set [1] of 502 µM (≈ 113 µg/mL).
